Rows were chosen to be rich in hits. Some 2.9% of all compounds tested hit in one or more screens of this group.
SENP8 block-1: inhibitors of human SENP8 protease; AID 2540; 330,000 tested, 1.2% active; Q96LD8; purified SENP8, Z-RLRGG-aminoluciferin cleavage, luminescence; inhibition, % at 10 µM; in the data active = inhibition above about 50%
Target sequence (Q96LD8 whole entry, looked up): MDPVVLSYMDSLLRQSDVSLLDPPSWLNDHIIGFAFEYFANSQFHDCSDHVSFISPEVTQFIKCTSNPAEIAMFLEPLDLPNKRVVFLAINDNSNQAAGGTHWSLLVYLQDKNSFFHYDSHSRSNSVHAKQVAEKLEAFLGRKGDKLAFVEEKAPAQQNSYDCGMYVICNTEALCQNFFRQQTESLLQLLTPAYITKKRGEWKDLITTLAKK
SENP6 block: blocks the human protease SENP6; 330,000 tested, 1.8% active; Q9GZR1; inhibition, % at 10 µM; Recombinant SENP6 catalytic domain, aminoluciferin luminescence;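 active = inhibition above about 50% at the single tested dose, limit read from the data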;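 note: plate controls were DMSO wells with enzyme for no effect and DMSO wells lacking enzyme for full effect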
HSP90 refold inh: blocks HSP90-mediated luciferase refolding in reticulocyte lysate | Rabbit reticulocyte lysate, luciferase refolding luminescence, 3 h | 290,000 tested, 0.91% active | inhibition, % at 5.6 µM;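 active = inhibition above the screen-wide mean plus 3 SD, computed separately per campaign, cut at about 16% in these data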;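 note: 0% = DMSO wells and 100% = 60 µM geldanamycin wells; inhibitors lower the luminescence because luciferase stays unfolded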
SENP7 block: blocks the human protease SENP7; 330,000 tested, 1.5% active; inhibition, % at 5 µM; Q9BQF6; recombinant SENP7, Z-RLRGG-aminoluciferin luminescence, 40 min;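 active = inhibition above about 50% at the single test dose, limit read from the data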;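 note: plate controls were DMSO with enzyme for no effect and no enzyme buffer wells for full effect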
SENP8 block-2: SENP8 (human) protease inhibition. recombinant SENP8, Nedd8 substrate fluorescence. inhibition, % at 20 µM. 360,000 tested, 0.64% active; in the data active = inhibition mostly above about 40%, no sharp cut-off; inactive = mostly below about 27%
SENP1 FRET inh: blocks the human SENP1 SUMO protease catalytic domain; Q9P0U3; recombinant SENP1 catalytic domain, CyPet-SUMO1-YPet FRET cleavage; inhibition, % at 10 µM; 360,000 tested, 0.21% active; AID 624204;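 active = inhibition at least 30% at 10 µM, raw YFP signal under a set limit, fluorescence ratio 0.5 to 1.5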;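 note: 0% = enzyme with DMSO and 100% = no enzyme wells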
Target sequence (Q9P0U3 419-644 limits assumed): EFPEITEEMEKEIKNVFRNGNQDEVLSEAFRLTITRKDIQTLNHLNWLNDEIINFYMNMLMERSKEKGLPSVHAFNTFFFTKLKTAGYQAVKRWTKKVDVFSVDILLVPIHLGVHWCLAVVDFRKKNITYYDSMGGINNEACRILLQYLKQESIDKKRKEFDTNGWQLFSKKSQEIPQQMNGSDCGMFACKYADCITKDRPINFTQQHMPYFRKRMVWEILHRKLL
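Material: hSENP1 catalytic domain, recombinant; medium: Tris pH 8 with BME, BSA, NP40 and catalase; compound: single concentration of 10 µM compound, 0.5% DMSO final; technique: FRET read of cyan and yellow fluorescence; timing: 50 min enzyme reaction, room temperature, light-protected; reagent: SFCypet-SUMO1-SFYpet substrate at 25 nM; control set: no-enzyme low, enzyme-DMSO high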
Starred values were filed as active, the others as inactive; i = inactive; nt = no result given.

SMILES	SENP8 block-1	SENP6 block	HSP90 refold inh	SENP7 block	SENP8 block-2	SENP1 FRET inh
CCC(Oc1ccccc1)C(=O)NC1C(=O)N2C1SC(C)(C)C2C(=O)O (centres undefined)	-1	19	-2	61*	15	2
Cc1ccc(NC(=O)C2CCN(S(=O)(=O)c3ccc4c(c3)CCCC(=O)N4)CC2)c(Br)c1	1	5	0	8	8	1
CCCCOc1ncnc2c1[nH]c1ccc(C)cc12	-5	16	5	51*	-364	-1
CN1C=CC=C/C1=C1\SC(=S)N(c2ccccc2)C1=O	6	14	3	12	44*	-1
Cc1ccccc1-n1c(C)cc(/C=N/Nc2ccc([N+](=O)[O-])cn2)c1C	-7	-10	2	4	60*	7
CC(C)(C)CNc1cc(N2CCCC2)ccc1[N+](=O)[O-]	-5	1	-2	-1	26	3
CCCn1c(SCC(=O)Nc2cccc(C(=O)OC)c2)nnc1-c1cccnc1	-1	3	-1	0	30	2
CCN(CC)CC(=O)Nc1cccc2c1C(=O)c1ccccc1C2=O	-4	1	2	0	40*	8
c1ccc(-c2cnc(-c3cccnc3)o2)cc1	0	0	-1	4	-482	1
CC(OC(=O)Cc1c[nH]c2ccccc12)C(=O)Nc1ccccc1F (centres undefined)	-5	-18	nt	2	9	2
N#CC(C#N)=NNc1ccc(S(=O)(=O)N2CCCCC2)cc1	3	17	5	-1	47*	2
Cc1ccc2oc(-c3cc(NC(=O)c4ncn[nH]4)ccc3O)nc2c1	-7	-21	3	-12	-43	0
CC[C@H](C)C(C(=O)N1CCN(C(=O)OC(C)(C)C)CC1)n1cc(C(CC(C)C)NC(=O)OC(C)(C)C)nn1 (some centres undefined)	-8	-1	0	-6	2	3
CC1CCc2c(sc3ncn(CC(=O)N=Nc4c(O)[nH]c5ccccc45)c(=O)c23)C1 (centres undefined)	-8	-12	2	11	44*	3
CC(C)(C)OC(=O)CN1C(=O)S/C(=C\c2ccc(-c3cccc(C(=O)O)c3)o2)C1=O	68*	78*	-6	9	nt	nt
Cc1ccccc1C(=O)Nc1nnc(-c2ccco2)s1	44	54*	8	73*	-197	1
Cc1ccc(/C=C/C(=O)Nc2nc3ccccc3[nH]2)cc1	-12	4	-2	18	-22	-1
Cc1ccc(N(CC(=O)Nc2cccc(Cl)c2C)S(C)(=O)=O)cc1	12	-5	-1	3	0	1
CN(C)S(=O)(=O)Oc1ccc(C(=O)Nc2cccc(C(F)(F)F)c2)cc1	1	-8	0	10	15	-1
CC(=O)c1c(C)oc2c1cc(O)c1ccccc12	0	-18	1	6	7	1
Cc1ccc(S(=O)(=O)Nc2cccc(C(=O)N3CCC(C(N)=O)CC3)c2)cc1	-2	6	nt	3	7	1
CCCOc1ccc(N)cc1N	52*	-4	-3	39	-44	-18
O=C1O/C(=C/c2ccccc2)c2ccccc21	22	59*	-6	27	-29	1
FC(F)(F)c1nc2nc(Cl)c(Cl)nc2n1CCCN1CCOCC1	nt	nt	nt	nt	-180	-5
COc1ccccc1-[n+]1c(C)cc(/C=C2\Sc3ccccc3N2C)cc1C	0	-3	0	2	39	-35
SMILES	SENP8 block-1	SENP6 block	HSP90 refold inh	SENP7 block	SENP8 block-2	SENP1 FRET inh
Cc1ccc(NC(=O)n2ncc3c(C)cccc32)c(C)c1	-12	-10	-2	0	15	4
CCOc1ccc(OCc2ccc(C(=O)NCC3CCCO3)o2)cc1 (centres undefined)	2	-2	16*	2	-8	2
Cc1ccc(S(=O)(=O)N(C)C)cc1NC(=O)COC(=O)C1=COCCO1	-5	-2	nt	-1	18	-1
O=C(O)c1cccc2c1C(=O)c1ccccc1-2	1	-9	-3	0	13	1
COc1ccccc1NC(=O)Nc1nc(C(N)CC(C)C)cs1 (centres undefined)	nt	nt	nt	nt	22	-2
CCOC(=O)c1c2c(n(C)c1C)C(=O)C(=O)c1ccc(Br)cc1-2	93*	94*	0	97*	114*	2
O=C(COC(=O)[C@@H]1CCCN1C(=O)c1cccs1)Nc1cccc([N+](=O)[O-])c1	2	4	nt	3	15	0
COc1ccc(OCc2nnc(SC(C)C(=O)Nc3ccc(N4CCOCC4)cc3)n2C)cc1 (centres undefined)	nt	nt	nt	nt	4	1
COc1ccc([C@@H]2[C@@H]3C(=O)N(C(C)(C)C)C(=O)[C@@H]3[C@]3(C)C(=O)N(c4cccc(Br)c4)C(=O)N23)cc1	-9	-12	-2	7	9	1
O=C(c1ccc(F)cc1)n1ccc(-c2cnc(-c3ccccc3)s2)n1	32	55*	2	85*	-457	2
OC(c1nc2ccccc2[nH]1)C(O)c1nc2ccccc2[nH]1 (centres undefined)	1	-2	-1	-1	4	0
CC1=NN(c2ccccc2)C(=O)/C1=C/c1cccs1	-1	9	1	19	16	0
CN(C)c1ccc2nc3ccc(=[N+](C)C)cc-3sc2c1	34	32	15	16	66*	5
CC(C)C(=O)NC(c1cccs1)c1cc([N+](=O)[O-])c2cccnc2c1O (centres undefined)	5	20	6	18	44*	1
COc1ccccc1C(=O)NC(=O)COC(=O)CNC(=O)c1ccccc1F	-13	-24	nt	-13	3	0
Nc1ccccc1Nc1ccccc1	3	12	-7	3	-13	49*
O=C(Nc1cnns1)Oc1ccccc1	nt	nt	nt	nt	4	-1
Nc1ccc(Oc2ncccn2)cc1	4	31	1	16	82*	1
O=C(c1ccccc1)N1CCC(CC2CC(c3cccc(Br)c3)=NO2)(C(=O)NCC2CCCCC2)CC1 (centres undefined)	-11	-19	1	-10	50*	1
O=C1c2c(O)ccc(O)c2C(=O)c2c(NCCNCCO)ccc(NCCNCCO)c21	17	13	nt	15	51*	1
Cc1onc(-c2ccccc2)c1-c1nnc(CN2CCN(S(=O)(=O)c3ccccc3)CC2)o1	0	2	nt	-12	12	-1
Cc1cc(C(=O)CSc2nnc(-c3ccccc3)o2)c(C)n1CC1COc2ccccc2O1 (centres undefined)	0	-3	16*	-5	37	2
CCCCn1c(SC(C)C(=O)NCC2CCCO2)nc2cc(C(=O)OC)ccc2c1=O (centres undefined)	2	-10	nt	-4	-94	1
CN(CC(=O)Nc1ccc(F)c(F)c1F)C(=O)c1nn(Cc2ccccc2)c(=O)c2ccccc12	0	2	nt	0	8	0

Source: PubChem (several laboratories)
